In ChEMBL document CHEMBL4311931, “Controlling cellular distribution of drugs with permeability modifying moieties” (Medchemcomm, 2019):

Experiments:
[1] = target: T1, Beta-2 adrenergic receptor (Homo sapiens, UniProt P07550); assay: Displacement of [3H](-)CGP 12177 from human recombinant beta2 adrenoceptor after 120 mins by scintillation counting method
Target sequence in this assay (P07550 whole entry): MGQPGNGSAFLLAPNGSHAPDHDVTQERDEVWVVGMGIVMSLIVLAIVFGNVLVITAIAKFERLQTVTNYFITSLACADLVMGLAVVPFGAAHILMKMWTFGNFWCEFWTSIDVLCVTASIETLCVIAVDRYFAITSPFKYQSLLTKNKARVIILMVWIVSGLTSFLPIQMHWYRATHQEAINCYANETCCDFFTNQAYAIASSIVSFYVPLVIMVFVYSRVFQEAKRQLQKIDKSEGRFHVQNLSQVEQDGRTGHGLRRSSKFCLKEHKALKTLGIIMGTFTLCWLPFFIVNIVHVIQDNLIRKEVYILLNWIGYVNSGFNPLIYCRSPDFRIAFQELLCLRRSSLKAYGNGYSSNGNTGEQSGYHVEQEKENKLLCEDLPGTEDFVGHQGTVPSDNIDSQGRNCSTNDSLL

[2] = target: T2, 5-hydroxytryptamine receptor 1A (Homo sapiens, UniProt P08908); assay: Displacement of [3H]-OH-DPAT from human recombinant 5-HT1A receptor measured after 60 mins by scintillation counter method
T2 sequence (P08908 whole entry): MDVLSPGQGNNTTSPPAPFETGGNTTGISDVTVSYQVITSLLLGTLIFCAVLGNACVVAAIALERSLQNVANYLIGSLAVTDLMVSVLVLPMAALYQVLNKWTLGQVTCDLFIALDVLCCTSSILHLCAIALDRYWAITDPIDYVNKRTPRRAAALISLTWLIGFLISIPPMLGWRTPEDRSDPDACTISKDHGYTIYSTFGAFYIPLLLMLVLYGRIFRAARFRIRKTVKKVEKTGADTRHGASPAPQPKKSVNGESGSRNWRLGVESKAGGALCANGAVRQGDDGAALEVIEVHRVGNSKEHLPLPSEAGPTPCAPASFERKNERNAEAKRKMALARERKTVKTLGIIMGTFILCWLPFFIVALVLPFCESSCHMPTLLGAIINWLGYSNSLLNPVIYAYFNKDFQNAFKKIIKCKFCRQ

[3] = target: T1, Beta-2 adrenergic receptor; assay: Antagonist activity at human recombinant beta2 adrenoreceptor expressed in CHOK1 cells incubated for 30 mins by HTRF relative to parent compound; type: cell-based
Target sequence in this assay (P07550 whole entry, looked up): as the sequence (P07550 whole entry) above

[4] = target: T1, Beta-2 adrenergic receptor; assay: Antagonist activity at human recombinant beta2 adrenoreceptor expressed in CHOK1 cells incubated for 30 mins by HTRF; type: cell-based
Target sequence in this assay (P07550 whole entry): as the sequence (P07550 whole entry) above

[5] = target: T2, 5-hydroxytryptamine receptor 1A; assay: Antagonist activity at human 5HT1A expressed in BAF3 cells by fluorimetry analysis; type: cell-based
[6] = target: T3, 5-hydroxytryptamine receptor 1A (Homo sapiens) (UniProt P08908); assay: Displacement of [3H]-OH-DPAT from human recombinant 5-HT1A receptor measured after 60 mins by scintillation counter method relative to parent compound
T3 sequence (whole entry): T2 sequence (P08908 whole entry)

[7] = target: T1, Beta-2 adrenergic receptor; assay: Displacement of [3H](-)CGP 12177 from human recombinant beta2 adrenoceptor after 120 mins by scintillation counting method relative to parent compound
Target sequence in this assay (P07550 whole entry, looked up): as the sequence (P07550 whole entry) above

K562 = assay: Antiproliferative activity against human K562 cells assessed as reduction in cell viability by measuring ATP level incubated for 3 days by Celltiter-Glo assay; type: functional, cell-based; conditions: K562, 72 h
Summary of the method: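 K562 cells grown in RPMI 1640 with 50 mM HEPES and 10% FBS at 37 °C in 5% CO2, then plated at 20 000 cells per well. Compounds were log-serially diluted in DMSO, then in RPMI, to final concentrations of 10 000 nM to 0.01 nM. Cells were exposed for 3 days, and total intracellular ATP was read by CellTiter-Glo. IC50 is the geometric mean of at least two duplicate runs.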

[8] = Permeability of compound in 5% DMSO after 7 hrs by PAMPA; type: ADME; conditions: read-out: permeability
PC-3 = assay: Antiproliferative activity against human PC3 cells assessed as reduction in cell viability by Celltiter-Glo assay; type: functional, cell-based
Summary of the method: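 PC3 cells from ATCC, authenticated by STR analysis. Viability was read by CellTiter-Glo, and cell EC50 is the geometric mean of at least two duplicate runs.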

DLD-1 [9] = assay: cells; conditions: Homo sapiens
DLD-1 [10] = assay: cells; conditions: Homo sapiens; remark: listed apart in the source

C=CCc1ccccc1OCC(O)CNCCOCCOCCOCCOCCNC(=O)OC(C)(C)C (stereo unspecified)
Ki [1]: 3.7 nM | Ki [2]: 24.1 nM | fold change (FC) [3]: 2.09 | IC50 [4]: 6.9 nM | IC50 [5]: > 1000 nM | fold change (FC) [6]: 1.12 | fold change (FC) [7]: 7.4

Cc1nc(Nc2ncc(C(=O)Nc3c(C)cccc3Cl)s2)cc(N2CCN(CCOCCOCCN)CC2)n1
IC50 (K562): 628 nM | Papp at 7 h [8]: 0.056 ×10⁻⁶ cm/s

Cc1nc(Nc2ncc(C(=O)Nc3c(C)cccc3Cl)s2)cc(N2CCN(CCOCCOCCNC(=O)C3C(C(=O)O)C(C(=O)O)C3C(=O)O)CC2)n1 (stereo unspecified)
IC50 (K562): 183 nM | Papp at 7 h [8]: 0.0122 ×10⁻⁶ cm/s

Cc1nc(Nc2ncc(C(=O)Nc3c(C)cccc3Cl)s2)cc(N2CCN(CCOCCOCCNC(=O)CS(=O)(=O)O)CC2)n1
IC50 (K562): 120 nM | Papp at 7 h [8]: 0.0274 ×10⁻⁶ cm/s

CC(C)NCC(O)COc1ccccc1CCCSCC(=O)NCCOCCOCCNC(=O)OC(C)(C)C (stereo unspecified)
Ki [1]: 3.2 nM | Ki [2]: 48.9 nM | fold change (FC) [3]: 0.31 | Papp at 7 h [8]: 0.0189 ×10⁻⁶ cm/s | IC50 [4]: 22 nM | IC50 [5]: 640 nM | fold change (FC) [6]: 0.871 | fold change (FC) [7]: 0.21

C=CCc1ccccc1OCC(O)CNCCOCCOCCOCCOCCNC(=O)C1C(C(=O)O)C(C(=O)O)C1C(=O)O (stereo unspecified)
Ki [1]: 512 nM | Ki [2]: 1780 nM | fold change (FC) [3]: 303 | Papp at 7 h [8]: 0.0012 ×10⁻⁶ cm/s | IC50 [4]: > 1000 nM | IC50 [5]: > 1000 nM | fold change (FC) [6]: 82.4 | fold change (FC) [7]: 1024

O=C(/C=C/c1cccnc1)NCCCCC1CCN(C(=O)c2ccccc2)CC1 [DAPORINAD]
Papp at 7 h [8]: 39.5 ×10⁻⁶ cm/s | IC50 (PC-3): 6 nM

CC(C)NCC(O)COc1ccccc1CCCSCC(=O)NCCOCCOCCNC(=O)CS(=O)(=O)O (stereo unspecified)
Ki [1]: 16.4 nM | Ki [2]: 1780 nM | fold change (FC) [3]: 1.19 | IC50 [4]: 86 nM | IC50 [5]: > 10000 nM | fold change (FC) [6]: 15.1 | fold change (FC) [7]: 1.09

C=CCc1ccccc1OCC(O)CNCCOCCOCCOCCOCCNC(=O)CS(=O)(=O)O (stereo unspecified)
Ki [1]: 752 nM | Ki [2]: 261 nM | fold change (FC) [3]: 25.3 | IC50 [4]: 83.4 nM | IC50 [5]: > 1000 nM | fold change (FC) [6]: 12.1 | fold change (FC) [7]: 150

CC(C)NCC(O)COc1ccccc1CCCSCC(=O)NCCOCCOCCNC(=O)C1C(C(=O)O)C(C(=O)O)C1C(=O)O (stereo unspecified)
Ki [1]: 78.6 nM | Ki [2]: 1720 nM | fold change (FC) [3]: 5.27 | IC50 [4]: 380 nM | IC50 [5]: > 10000 nM | fold change (FC) [6]: 35.2 | fold change (FC) [7]: 24.6

Cc1sc2c(c1C)C(c1ccc(Cl)cc1)=N[C@@H](CC(=O)OC(C)(C)C)c1nnc(C)n1-2
Papp at 7 h [8]: 2.24 ×10⁻⁶ cm/s

Cc1nn(C)cc1-c1ccc2cc(CCN3CCC[C@H]3C)ccc2n1
Papp at 7 h [8]: 1.13 ×10⁻⁶ cm/s

NCCOCCOCC(=O)N1CCN(C(=O)c2cc(Cc3n[nH]c(=O)c4ccccc34)ccc2F)CC1
EC50 (DLD-1 [9]): > 100000 nM | EC50 (DLD-1 [10]): 600 nM | Papp at 7 h [8]: 0.00119 ×10⁻⁶ cm/s

O=C(CS(=O)(=O)O)NCCOCCOCC(=O)N1CCN(C(=O)c2cc(Cc3n[nH]c(=O)c4ccccc34)ccc2F)CC1
EC50 (DLD-1 [9]): 53000 nM | EC50 (DLD-1 [10]): 1100 nM

C=CCc1ccccc1OCC(O)CNCCOCCOCCOCCOCCNC(=O)CCCCCC1(C)C(/C=C/C=C/C=C2/N(CCCS(=O)(=O)O)c3ccc(S(=O)(=O)O)cc3C2(C)C)=[N+](CCCS(=O)(=O)[O-])c2ccc(S(=O)(=O)O)cc21 (stereo unspecified)
Ki [1]: 547 nM | Ki [2]: 2860 nM | fold change (FC) [3]: 151 | IC50 [4]: 500 nM | IC50 [5]: > 1000 nM | fold change (FC) [6]: 132 | fold change (FC) [7]: 1090

Cc1nc(Nc2ncc(C(=O)Nc3c(C)cccc3Cl)s2)cc(N2CCN(CCOCCOCCNC(=O)OC(C)(C)C)CC2)n1
IC50 (K562): 1.64 nM | Papp at 7 h [8]: 0.0065 ×10⁻⁶ cm/s

Cc1nc(Nc2ncc(C(=O)Nc3c(C)cccc3Cl)s2)cc(N2CCNCC2)n1
Papp at 7 h [8]: 0.0371 ×10⁻⁶ cm/s

O=C(O)C1C(C(=O)O)C(C(=O)NCCOCCOCC(=O)N2CCN(C(=O)c3cc(Cc4n[nH]c(=O)c5ccccc45)ccc3F)CC2)C1C(=O)O (stereo unspecified)
EC50 (DLD-1 [9]): > 100000 nM | EC50 (DLD-1 [10]): 7800 nM

Cc1nc(Nc2ncc(C(=O)Nc3c(C)cccc3Cl)s2)cc(N2CCN(CCO)CC2)n1.O [DASATINIB]
IC50 (K562): 0.638 nM | Papp at 7 h [8]: 1.49 ×10⁻⁶ cm/s

COC(=O)CSCCCc1ccccc1OCC(O)CNC(C)C (stereo unspecified)
Ki [1]: 15 nM | Ki [2]: 56.1 nM | fold change (FC) [3]: 1 | Papp at 7 h [8]: 0.0436 ×10⁻⁶ cm/s | IC50 [4]: 72 nM | IC50 [5]: 2900 nM | fold change (FC) [6]: 1 | fold change (FC) [7]: 1

O=C(c1cc(Cc2n[nH]c(=O)c3ccccc23)ccc1F)N1CCN(C(=O)C2CC2)CC1 [OLAPARIB]
EC50 (DLD-1 [9]): 19000 nM | EC50 (DLD-1 [10]): 100 nM | Papp at 7 h [8]: 3.37 ×10⁻⁶ cm/s

CC(C)NCC(O)COc1ccccc1CCCSCC(=O)NCCOCCOCCN (stereo unspecified)
Ki [1]: 2.9 nM | Ki [2]: 2860 nM | fold change (FC) [3]: 0.26 | IC50 [4]: 19 nM | IC50 [5]: > 10000 nM | fold change (FC) [6]: 6.32 | fold change (FC) [7]: 0.19

CC(C)NCC(O)COc1ccccc1CCCSCC(=O)NCCOCCOCCNC(=O)CCCCCC1(C)C(/C=C/C=C/C=C2/N(CCCS(=O)(=O)O)c3ccc(S(=O)(=O)O)cc3C2(C)C)=[N+](CCCS(=O)(=O)[O-])c2ccc(S(=O)(=O)O)cc21 (stereo unspecified)
Ki [1]: 26 nM | Ki [2]: 925 nM | fold change (FC) [3]: 1.33 | IC50 [4]: 96 nM | IC50 [5]: > 10000 nM | fold change (FC) [6]: 18.9 | fold change (FC) [7]: 1.73

Cc1nc(Nc2ncc(C(=O)Nc3c(C)cccc3Cl)s2)cc(N2CCN(CCOCCOCCNC(=O)CCCCCC3(C)C(/C=C/C=C/C=C4/N(CCCS(=O)(=O)O)c5ccc(S(=O)(=O)O)cc5C4(C)C)=[N+](CCCS(=O)(=O)[O-])c4ccc(S(=O)(=O)O)cc43)CC2)n1 (stereo unspecified)
IC50 (K562): 29.1 nM

CC1(CCCCCC(=O)NCCOCCOCC(=O)N2CCN(C(=O)c3cc(Cc4n[nH]c(=O)c5ccccc45)ccc3F)CC2)C(/C=C/C=C/C=C2/N(CCCS(=O)(=O)O)c3ccc(S(=O)(=O)O)cc3C2(C)C)=[N+](CCCS(=O)(=O)[O-])c2ccc(S(=O)(=O)O)cc21 (stereo unspecified)
EC50 (DLD-1 [9]): 70000 nM | EC50 (DLD-1 [10]): 600 nM

O=C(c1cc(Cc2n[nH]c(=O)c3ccccc23)ccc1F)N1CCNCC1
EC50 (DLD-1 [9]): > 100000 nM | EC50 (DLD-1 [10]): 200 nM | Papp at 7 h [8]: 0.081 ×10⁻⁶ cm/s

C=CCc1ccccc1OCC(O)CNC(C)C (stereo unspecified) [ALPRENOLOL]
Ki [2]: 21.6 nM | Papp at 7 h [8]: 10.9 ×10⁻⁶ cm/s | IC50 [5]: 630 nM

C=CCc1ccccc1OCC(O)CNCCOCCOCCOCCOCCN (stereo unspecified)
Ki [1]: 10.3 nM | Ki [2]: 35.8 nM | fold change (FC) [3]: 30.3 | IC50 [4]: 100 nM | IC50 [5]: > 1000 nM | fold change (FC) [6]: 1.66 | fold change (FC) [7]: 20.6

CC(C)(C)OC(=O)NCCOCCOCC(=O)N1CCN(C(=O)c2cc(Cc3n[nH]c(=O)c4ccccc34)ccc2F)CC1
EC50 (DLD-1 [9]): > 100000 nM | EC50 (DLD-1 [10]): 700 nM
